Tests used:
L1210 [1] = experiment: Intracellular level of conjugate in L1210 cells in the presence of DFMO at 50 uM; format: functional, cell-based; conditions: Mus musculus
Outline: (§1)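 L1210 cells in RPMI 1640/10% FCS with 2 mM aminoguanidine, seeded at 4 × 10⁴ cells/mL. Conjugate, with or without 5 mM DFMO, added at seeding; cells cultured 48 h, washed in cold NaCl, and extracted with 0.2 N HClO₄. Conjugate and free putrescine, spermidine and spermine quantified by ion-pair HPLC (UV 254 nm, fluorescence ex 345/em 455 nm); normalised to protein. Student's t-test, p<0.05.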

CHO [2] = experiment: Cellular uptake in CHO cells at 50 uM; format: ADME, cell-based, Cricetulus griseus; conditions: chinese hamster
Outline: (§2)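 CHO (RPMI 1640, 10% FCS, 2 mM aminoguanidine) and CHO-MG (plus L-proline) cells seeded at 2 × 10⁵ cells/mL. Conjugate added 24 h after seeding and cells harvested 24 h later, then washed in cold 0.14 M NaCl and sonicated in 0.2 N HClO₄. Supernatant analysed by ion-pair reversed-phase HPLC (n-octanesulfonate), expressed as nmol/mg protein; mean ± SD of three determinations.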

CHO-MG [3] = experiment: Cellular uptake in CHO-MG cells at 50 uM; format: ADME, cell-based, Cricetulus griseus; conditions: chinese hamster; outline: as §2
[4] = Selectivity for uptake CHO cell line over CHO-MG cell line at 50 uM; format: functional, Cricetulus griseus
Outline: (§3)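 Ratio of intracellular conjugate level in CHO over CHO-MG cells. Both lines were exposed to conjugate 24 h after seeding at 2 × 10⁵ cells/mL, for 24 h with 2 mM aminoguanidine in the medium. Levels were measured by ion-pair HPLC of perchloric extracts and normalised to protein (nmol/mg).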

L1210 [5] = experiment: Intracellular level of putrescine in L1210 cells in the absence of DFMO at 50 uM; format: functional, cell-based; conditions: Mus musculus; outline: as §1
L1210 [6] = experiment: Intracellular level of spermidine in L1210 cells in the presence of DFMO at 50 uM; format: functional, cell-based; conditions: Mus musculus; outline: as §1
L1210 [7] = experiment: Intracellular level of spermine in L1210 cells in the absence of DFMO at 50 uM; format: functional, cell-based; conditions: Mus musculus; outline: as §1
Phosphodiesterase 1 = Phosphodiesterase 1 (Bos taurus, UniProt Q01061+P14100); experiment: Inhibition of bovine calmodulin-activated cAMP dependent phosphodiesterase; format: protein assay
Outline: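 Crude bovine heart PDE preparation containing calmodulin and Ca²⁺ (0.2 milliunit). Incubated 20 min at 37 °C with 0.1 mM [8-³H]cAMP and graded drug concentrations in 30 mM Tris-HCl, 3 mM MgSO₄, 0.6 mM AMP. Stopped with ZnSO₄; Ba(OH)₂ precipitated AMP with BaSO₄; supernatant radioactivity counted. IC50 is the concentration giving 50% inhibition.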

L1210 [8] = experiment: Intracellular level of putrescine in L1210 cells in the presence of DFMO at 50 uM; format: functional, cell-based; conditions: Mus musculus; outline: as §1
L1210 [9] = experiment: Intracellular level of spermidine in L1210 cells in the absence of DFMO at 50 uM; format: functional, cell-based; conditions: Mus musculus; outline: as §1
L1210 [10] = experiment: Intracellular level of spermine in L1210 cells in the presence of DFMO at 50 uM; format: functional, cell-based; conditions: Mus musculus; outline: as §1
L1210 [11] = experiment: Intracellular level of conjugate in L1210 cells in the absence of DFMO at 50 uM; format: functional, cell-based; conditions: Mus musculus; outline: as §1
L1210 [12] = experiment: Intracellular level of conjugate in L1210 cells in the presence of DFMO at 25 uM; format: functional, cell-based; conditions: Mus musculus; outline: as §1
L1210 [13] = experiment: Intracellular level of putrescine in L1210 cells in the absence of DFMO at 25 uM; format: functional, cell-based; conditions: Mus musculus; outline: as §1
L1210 [14] = experiment: Intracellular level of spermidine in L1210 cells in the presence of DFMO at 25 uM; format: functional, cell-based; conditions: Mus musculus; outline: as §1
L1210 [15] = experiment: Intracellular level of spermine in L1210 cells in the absence of DFMO at 25 uM; format: functional, cell-based; conditions: Mus musculus; outline: as §1
L1210 [16] = experiment: Intracellular level of spermine in L1210 cells in the presence of DFMO at 25 uM; format: functional, cell-based; conditions: Mus musculus; outline: as §1
[17] = Selectivity for uptake in CHO cell line over CHO-MG cell line at 25 uM; format: functional, Cricetulus griseus; outline: as §3
CHO-MG [18] = experiment: Inhibition of cell growth in CHO-MG cells in the presence of DFMO; format: functional, cell-based; conditions: Cricetulus griseus
Outline: (§4)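 L1210 cells seeded at 5 × 10⁴ cells/mL with conjugate added at seeding; CHO/CHO-MG plated at 2 × 10³ cells/mL with conjugate added after overnight (24 h). 5 mM DFMO added together with conjugate; medium contains 2 mM aminoguanidine. After 48 h, growth read by MTT formazan absorbance at 540 nm. IC50 is 50% growth inhibition; mean of three determinations.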

CHO [19] = experiment: Cellular uptake in CHO cells at 25 uM; format: ADME, cell-based, Cricetulus griseus; conditions: chinese hamster; outline: as §2
CHO-MG [20] = experiment: Cellular uptake in CHO-MG cells at 25 uM; format: ADME, cell-based, Cricetulus griseus; conditions: chinese hamster; outline: as §2
L1210 [21] = experiment: Intracellular level of putrescine in L1210 cells in the presence of DFMO at 25 uM; format: functional, cell-based; conditions: Mus musculus; outline: as §1
L1210 [22] = experiment: Intracellular level of spermidine in L1210 cells in the absence of DFMO at 25 uM; format: functional, cell-based; conditions: Mus musculus; outline: as §1
L1210 [23] = experiment: Intracellular level of conjugate in L1210 cells in the absence of DFMO at 25 uM; format: functional, cell-based; conditions: Mus musculus; outline: as §1
CHO [24] = experiment: Inhibition of cell growth in CHO cells in the presence of DFMO; format: functional, cell-based; conditions: Cricetulus griseus; outline: as §4
CHO [25] = experiment: Cellular uptake in CHO cells at 10 uM; format: ADME, cell-based, Cricetulus griseus; conditions: chinese hamster; outline: as §2
CHO-MG [26] = experiment: Cellular uptake in CHO-MG cells at 10 uM; format: ADME, cell-based, Cricetulus griseus; conditions: chinese hamster; outline: as §2
CHO-MG [27] = experiment: Selectivity for uptake in CHO cell line over CHO-MG cell line at 10 uM; format: functional, cell-based; conditions: Cricetulus griseus; outline: as §3
L1210 [28] = experiment: Inhibition of cell growth in L1210 cells in the presence of DFMO; format: functional, cell-based; conditions: Mus musculus; outline: as §4
L1210 [29] = experiment: Intracellular level of conjugate in L1210 cells in the presence of DFMO at 10 uM; format: functional, cell-based; conditions: Mus musculus; outline: as §1
L1210 [30] = experiment: Intracellular level of putrescine in L1210 cells in the absence of DFMO at 10 uM; format: functional, cell-based; conditions: Mus musculus; outline: as §1
L1210 [31] = experiment: Intracellular level of putrescine in L1210 cells in the presence of DFMO at 10 uM; format: functional, cell-based; conditions: Mus musculus; outline: as §1
L1210 [32] = experiment: Intracellular level of spermine in L1210 cells in the absence of DFMO at 10 uM; format: functional, cell-based; conditions: Mus musculus; outline: as §1
L1210 [33] = experiment: Intracellular level of conjugate in L1210 cells in the absence of DFMO at 10 uM; format: functional, cell-based; conditions: Mus musculus; outline: as §1
L1210 [34] = experiment: Intracellular level of spermine in L1210 cells in the presence of DFMO at 10 uM; format: functional, cell-based; conditions: Mus musculus; outline: as §1
L1210 [35] = experiment: Intracellular level of spermidine in L1210 cells in the absence of DFMO at 10 uM; format: functional, cell-based; conditions: Mus musculus; outline: as §1
L1210 [36] = experiment: Intracellular level of spermidine in L1210 cells in the presence of DFMO at 10 uM; format: functional, cell-based; conditions: Mus musculus; outline: as §1

Compound	Drug uptake (CHO [2]) [nmol/mg]	Drug uptake (CHO-MG [3]) [nmol/mg]	Selectivity ratio [4]	IC50 (Phosphodiesterase 1) [µM]	Selectivity ratio [17]	IC50 (CHO-MG [18]) [µM]	Drug uptake (CHO [19]) [nmol/mg]	Drug uptake (CHO-MG [20]) [nmol/mg]	IC50 (CHO [24]) [µM]	IC50 (L1210 [28]) [nM]	Drug uptake (L1210 [29]) [nmol/mg]	Drug uptake (L1210 [30]) [nmol/mg]	Drug uptake (L1210 [31]) [nmol/mg]	Drug uptake (L1210 [32]) [nmol/mg]	Drug uptake (L1210 [33]) [nmol/mg]	Drug uptake (L1210 [34]) [nmol/mg]	Drug uptake (L1210 [35]) [nmol/mg]	Drug uptake (L1210 [36]) [nmol/mg]	also measured
CNc1ccc(C2c3ccccc3N=C(NCCCNCCCCN)C2(C)C)cc1 (configuration not stated)	1.2	1.7	0.7	64	–	–	–	–	–	–	–	–	–	–	–	–	–	–	Drug uptake (L1210 [1]): 0.62 nmol/mg; Drug uptake (L1210 [5]): 1.1 nmol/mg; Drug uptake (L1210 [6]): 2.4 nmol/mg; Drug uptake (L1210 [7]): 9.2 nmol/mg; Drug uptake (L1210 [8]): 0.08 nmol/mg; Drug uptake (L1210 [9]): 15 nmol/mg; Drug uptake (L1210 [10]): 8 nmol/mg; Drug uptake (L1210 [11]): 0.77 nmol/mg
CNc1ccc(C2c3ccccc3N=C(NCCCCN)C2(C)C)cc1 (configuration not stated)	5.3	5.9	0.9	373	–	–	–	–	–	–	–	–	–	–	–	–	–	–	Drug uptake (L1210 [1]): 0.33 nmol/mg; Drug uptake (L1210 [5]): 1.9 nmol/mg; Drug uptake (L1210 [6]): 1.8 nmol/mg; Drug uptake (L1210 [7]): 8.6 nmol/mg; Drug uptake (L1210 [8]): 1 nmol/mg; Drug uptake (L1210 [9]): 20 nmol/mg; Drug uptake (L1210 [10]): 6.6 nmol/mg; Drug uptake (L1210 [11]): 0.6 nmol/mg
CN(c1ccccc1)C1c2ccccc2N=C(NCCCNCCCCN)C1(C)C (configuration not stated)	–	–	–	30	1	> 100	2.9	3.1	–	–	–	–	–	–	–	–	–	–	Drug uptake (L1210 [12]): 0.66 nmol/mg; Drug uptake (L1210 [13]): 0.65 nmol/mg; Drug uptake (L1210 [14]): 1.4 nmol/mg; Drug uptake (L1210 [15]): 10 nmol/mg; Drug uptake (L1210 [16]): 10 nmol/mg; Drug uptake (L1210 [21]): 0.12 nmol/mg; Drug uptake (L1210 [22]): 21 nmol/mg; Drug uptake (L1210 [23]): 0.64 nmol/mg
CNc1cccc2c1[C@H](C)C[C@]1(C)C(NCCCNCCCCN)=Nc3ccccc3[C@H]21	1.3	1.2	1	22	–	> 100	–	–	–	–	–	–	–	–	–	–	–	–	Drug uptake (L1210 [12]): 1.3 nmol/mg; Drug uptake (L1210 [13]): 1 nmol/mg; Drug uptake (L1210 [14]): 1.5 nmol/mg; Drug uptake (L1210 [15]): 11 nmol/mg; Drug uptake (L1210 [16]): 8.9 nmol/mg; Drug uptake (L1210 [21]): 0.02 nmol/mg; Drug uptake (L1210 [22]): 24 nmol/mg; Drug uptake (L1210 [23]): 1.2 nmol/mg
CN(c1ccccc1)C1c2ccccc2N=C(NCCCCN)C1(C)C (configuration not stated)	–	–	–	51	–	13	–	–	> 100	33000	–	–	–	–	–	–	–	–	Drug uptake (CHO [25]): 13 nmol/mg; Drug uptake (CHO-MG [26]): 12 nmol/mg; Ratio (CHO-MG [27]): 1.1
CN(c1ccccc1)C1c2ccccc2N=C(NCCCNCCCCNCCCN)C1(C)C (configuration not stated)	3.3	3.2	1	8	–	–	–	–	–	2300	2.6	0.41	0.02	9.5	1.8	7.6	16	0.6	–
CNc1cccc2c1[C@H](C)C[C@]1(C)C(NCCCNCCCCNCCCN)=Nc3ccccc3[C@H]21	–	–	–	10	1	23	2.2	2.1	11	2400	2.1	1.4	0.04	8.2	0.95	7.3	16	0.51	–
CNc1ccc(C2c3ccccc3N=C(NCCCNCCCCNCCCN)C2(C)C)cc1 (configuration not stated)	–	–	–	23	0.9	23	0.72	0.81	11	3100	0.74	1.1	0.07	9.4	0.54	7.8	17	0.66	–
NCCCCN [PUTRESCINE]	–	–	–	> 500	–	> 100	–	–	–	–	–	–	–	–	–	–	–	–	–
